# Compound activity from PubChem.
# Efflux pump mplx: inhibitors of Candida antifungal efflux pumps expressed in yeast; S. cerevisiae Candida pump triplex, Nile Red efflux; inhibition, % at 10 µM; actives 0.44% (n = 330,000); AID 485275;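 active = plate passing quality check with inhibition over a set limit, or well fluorescence over plate mean plus 4 SD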;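 also: Nile Red retained in pooled yeast measured as flow cytometry median fluorescence; higher means more Nile Red kept so more efflux inhibition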
# MC4R antagonist: human MC4R antagonism in cAMP assay | P32245 | actives 0.48% (n = 360,000) | inhibition, % at 6.5 µM | MC4R-expressing cells, MTII-stimulated cAMP, LANCE TR-FRET;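 active = inhibition above its plate's cutoff, the mean of tested wells on that plate plus 3 SD, cut at about 29% in these data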
# Target sequence (P32245 whole entry, looked up): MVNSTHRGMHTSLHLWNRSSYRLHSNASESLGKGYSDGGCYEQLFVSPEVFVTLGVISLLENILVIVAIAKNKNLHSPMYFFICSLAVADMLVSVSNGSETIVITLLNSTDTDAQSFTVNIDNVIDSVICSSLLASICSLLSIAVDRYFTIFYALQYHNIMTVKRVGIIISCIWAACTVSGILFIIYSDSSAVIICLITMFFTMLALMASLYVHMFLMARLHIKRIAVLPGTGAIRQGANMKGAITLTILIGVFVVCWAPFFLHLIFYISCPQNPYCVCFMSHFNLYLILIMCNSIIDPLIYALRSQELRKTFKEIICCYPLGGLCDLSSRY
#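 System – human MC4R-expressing U2OS cells · Also added – Melanotan II · Dosing – one concentration, 6.5 µM nominal · Timing – 30-min compound, 1-h challenge, 1-h detection, room temperature · Measured by – Eu-cAMP/anti-cAMP TR-FRET, emission 671 nm · Replicates – singlicate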
# Calb FLC: C. albicans growth modulation with fluconazole | actives 0.57% (n = 300,000) | C. albicans CaCi-2 (fluconazole-resistant clinical isolate) + fluconazole, Alamar Blue growth, 48 h | growth inhibition, % (test concentration not listed) | AID 1979;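 active = growth inhibition above about 58% in most replicates, limit read from the data, passing the limit was not always enough; inconclusive = exactly half the replicates above a set limit; inactive = most replicates below a set limit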;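 also: all wells also contain fluconazole at 8 µg/ml as a sub-toxic cotreatment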
# H9c2 TAG inh: triacylglycerol accumulation inhibition. H9c2 cells, Nile Red lipid (TAG) fluorescence; cells loaded with 200 µM oleic acid. inhibition, % at 12.5 µM. actives 0.66% (n = 230,000). AID 651582;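 active = pattern-corrected inhibition of lipid staining of at least 50% with the nuclear-stain viability signal not falling by more than 50%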
# GalR3 antagonist: antagonists of human GalR3 | AID 651719 | actives 0.44% (n = 360,000) | O60755 | HEK293 GalR3-CNG cAMP membrane potential fluorescence; galR3 body fused to GalR1 C-terminus | inhibition, % at 3 µM;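 active = inhibition above the screen-wide average plus 3 SD, cut at about 13% in these data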;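 also: forskolin and galanin both at EC90 stimulate the cells; cAMP rise reported by CNG channel membrane potential dye signal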
# Target sequence (O60755 1-299 limits assumed): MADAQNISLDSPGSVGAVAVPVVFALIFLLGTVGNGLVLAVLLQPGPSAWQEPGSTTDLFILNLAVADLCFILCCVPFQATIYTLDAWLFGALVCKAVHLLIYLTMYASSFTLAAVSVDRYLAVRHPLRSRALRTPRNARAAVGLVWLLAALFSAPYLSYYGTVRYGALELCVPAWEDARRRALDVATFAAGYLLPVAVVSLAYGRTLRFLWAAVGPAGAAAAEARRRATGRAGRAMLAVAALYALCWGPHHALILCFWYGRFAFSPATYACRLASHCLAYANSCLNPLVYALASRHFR
# MC4R barr agon: agonists of human melanocortin 4 receptor (MC4R) beta-arrestin. P32245. U2OS MC4R beta-arrestin complementation, luminescence; percent of melanotan II response, DMSO zero. activation, % at 8.9 µM. actives 0.98% (n = 360,000);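 active = activation above a per-plate cutoff, the mean activation of sample wells on that plate plus 3 SD, cut at about 8% in these data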
# Hits are given with their value; i = inactive; ? = inconclusive; nt = no result given. Most compounds without a hit are left out; they make up all but 2.9% or so of the library.
SMILES,Efflux pump mplx,MC4R antagonist,Calb FLC,H9c2 TAG inh,GalR3 antagonist,MC4R barr agon
COc1ccc(C=CC(=O)c2c(N)n(C)c(=O)n(C)c2=O)cc1,nt,nt,nt,nt,i,nt
CCOC(=O)c1sc(-c2ccc(C)cc2)c(C#N)c1C,i,i,i,i,i,i
Cc1cccc(NCC(=O)N/N=C/c2ccc(Br)cc2)c1,i,i,i,i,i,8.4
COc1ccc(C2C(O)C(c3c[nH]c4ccccc34)=NN2C(=O)CCl)cc1 (configuration not stated),i,i,i,nt,i,16.5
CC(=O)NC(c1ccc(C(C)C)cc1)c1ccc2cccnc2c1O (configuration not stated),i,i,i,nt,i,i
COc1cc2nc(SCc3ccc(Cl)cc3Cl)n(Cc3cccs3)c(=N)c2cc1OC,i,i,80.8,nt,i,i
CCn1c(C)nc2cc(C(=O)N/N=C/c3cccc(OC)c3O)ccc21,i,i,108.0,i,i,i
Oc1[nH]c2ccc(Br)cc2c1N=NC(=S)N1CCOCC1,i,i,96.4,i,12.8,i
CCCCCCCCCCOC(=O)Cn1c(COc2ccccc2C)[n+](C)c2ccccc21,i,i,?,nt,nt,49.2
CCOC(=O)NC1CCc2cc(OC)c(OC)c(OC)c2-c2ccc(SC)c(=O)cc21 (configuration not stated),nt,i,nt,i,i,i
O=C(Nc1cccnc1Cl)c1cc(-c2cccc(O)c2)on1,i,i,i,nt,i,12.3
COc1ccc(/C=N/OCC(=O)Nc2nc3ccccc3s2)cc1,i,i,108,nt,i,i
NC(CCc1ccccc1)c1csc(Nc2ccc(C(=O)NCCO)cc2)n1 (configuration not stated),nt,i,nt,i,i,i
O=C(NNC1=C(C(=O)C(F)(F)F)CCC1)c1ccc(Br)cc1,i,i,92.2,nt,i,i
Clc1ccc(Sc2cc(N3CCOCC3)nc(-c3ccccc3)n2)cc1,i,i,i,nt,i,i
O=C(N/N=C/c1ccccc1O)c1ccc2c(c1)OCO2,i,i,i,nt,i,i
Cc1ccc(C(=O)OCC(=O)Nc2cccc(S(=O)(=O)N3CCCCC3)c2)s1,nt,i,nt,i,i,i
Oc1ccc(Cl)cc1C1=NNC(c2cc(Br)cc3c2OCOC3)C1 (configuration not stated),i,i,70.5,i,i,i
CCCN1CCN(CCCNC(=O)CN2C(=O)COc3ccc(C(C)(C)C)cc32)CC1,nt,i,nt,i,i,i
CSC1=C(C#N)C(c2ccccc2Cl)C2=C(N1)c1ccccc1C2=O (configuration not stated),i,i,i,i,i,i
Cc1ccc(Nc2nc(N)nc(CN3CCCCCC3)n2)c(C)c1,i,i,i,nt,i,i
COc1ccc(C/C(O)=C(\C#N)c2nc3ccccc3s2)cc1,i,i,93.9,nt,nt,i
O=C(Nc1nnc(-c2ccccc2)o1)c1cccc(N2C(=O)CCC2=O)c1,i,i,100.0,i,i,i
Cc1ccccc1C(=O)c1cccn1CC(=O)NCCCN1CCCCC1,i,i,i,nt,i,i
CCc1nc(Nc2ccccc2OC)c2oc3ccccc3c2n1,i,i,i,nt,i,i
SMILES,Efflux pump mplx,MC4R antagonist,Calb FLC,H9c2 TAG inh,GalR3 antagonist,MC4R barr agon
OC[C@H]1O[C@@H](n2cnc3c(NC4CCCC4)ncnc32)[C@H](O)[C@@H]1O,i,i,i,i,i,i
CCCNC(=O)C1(C)CCN(C(=O)c2ccccc2OC)C1 (configuration not stated),nt,i,nt,i,i,i
CCCn1c(CC)nc([N+](=O)[O-])c1Sc1ccc(F)cc1,i,i,112.6,i,i,i
CC(C)Oc1ccc(C(=O)Nc2ccc(NC(=O)c3ccco3)c(Cl)c2)cc1,i,i,i,i,i,i
O=C(Nc1nnc(-c2ccc3c(c2)CCCC3)o1)c1ccccc1,i,i,87.6,i,i,i
COC(=O)C1(CC2CC(c3ccncc3)=NO2)CCN(C(=O)OC(C)(C)C)CC1 (configuration not stated),nt,i,i,nt,i,i
COc1ccc(Nc2nnc(-c3ccc4c(c3)OCO4)o2)cc1,nt,nt,nt,nt,i,nt
CCOC(=O)c1c(NC(=O)Cn2cc([N+](=O)[O-])cn2)sc2c1CCC2,i,i,i,nt,i,9.3
OCCCNc1cc(-c2ccnc(Nc3cccc(Cl)c3)n2)ccn1,i,i,114,90,i,i
CC(C)=CCc1cc2c(=O)c3c(O)c4c(cc3oc2c(O)c1O)OC(C)C4(C)C (configuration not stated),i,nt,94.7,nt,nt,nt
Cc1ccccc1S(=O)(=O)N1CCCc2nc(-c3ccc(Br)cc3)ccc21,nt,nt,nt,nt,i,nt
O=c1[nH][nH]c2c1[C@H](CCc1cccc(Cl)c1)O[C@H](CCc1ccccc1)C2,nt,nt,nt,nt,i,nt
O=C(COc1cccc(Cl)c1)N/N=C\c1cc2ccccc2nc1Cl,i,i,?,nt,i,9.0
COc1ccc(-c2cccc3c2C2CC3CCN2C(=O)OCc2ccccc2)cc1 (configuration not stated),nt,i,nt,i,i,i
CCOc1ccc(Nc2nc(N)nc(CCl)n2)cc1,i,i,i,72,i,12
O=C(Nc1ccc(F)c(Cl)c1)c1cc(C2CCCCN2C(=O)c2ccccc2)on1 (configuration not stated),nt,i,nt,i,i,i
COc1ccccc1NC(=O)CSc1nnc(Cc2cccn2C)n1CCc1ccccc1,i,i,i,nt,i,i
O=C(Nc1nnc(-c2ccc3c(c2)CCCC3)o1)c1ccccc1Cl,i,i,i,i,i,i
COc1cc2c(cc1OC)[C@@]1(c3ccccc3)CCCC[C@H]1[C@@H]2NC(=O)C(F)(F)F,nt,nt,nt,nt,i,nt
CC(C)(C)C1CCc2onc(C(=O)Nc3ccc(F)cc3F)c2C1 (configuration not stated),i,i,i,nt,i,8.3
C[C@H](O)[C@@H]1C(=O)N2CCc3c([nH]c4ccccc34)[C@@H]2C[C@@H]1N(C)C(=O)OCc1ccccc1,nt,nt,nt,nt,i,nt
CCCCS(=O)(=O)N1CCCc2nc(-c3ccccc3)ccc21,nt,nt,nt,nt,i,nt
COc1ccccc1NC(=O)c1ccc(-c2ccc(Br)cc2)o1,i,i,i,i,i,i
O=C(CCl)N(C/C=C/c1ccccc1)c1ccc2c(c1)OCCO2,i,i,i,51.8,i,i
O=C(Nc1ccc(F)cc1)Nc1ccc2ccccc2n1,i,i,i,nt,i,i
SMILES,Efflux pump mplx,MC4R antagonist,Calb FLC,H9c2 TAG inh,GalR3 antagonist,MC4R barr agon
Cc1ccnc(NC(=O)Nc2ccc3c(c2)N(C)C(=O)CS3)c1,i,i,i,nt,i,9.1
CC(C)NC(=O)C1(C)CCN1C(=O)c1ccccc1 (configuration not stated),nt,i,nt,i,i,i
CC(=O)Nc1ccccc1/C=C/c1ccc2c(C)cc(C)c(O)c2n1,i,i,109.2,nt,i,i
CC(C)NC(=O)N(C)C[C@@H]1OCc2cn(nn2)CCCC(=O)N([C@@H](C)CO)C[C@H]1C,nt,nt,nt,nt,i,nt
CNC(=S)N1N=C(c2ccc(C)cc2)CC1c1cc(OC)ccc1OC (configuration not stated),i,i,i,i,i,i
Nc1cc(=O)[nH]c(SCC(=O)Nc2cc(Cl)cc(Cl)c2)n1,i,i,i,nt,i,i
CCOC(=O)c1c(NC(=O)Nc2ccccc2)sc(C)c1C,i,i,i,i,i,i
Cc1ccc(C)c(-c2cc(C(=O)Nc3cccnc3)c3ccccc3n2)c1,i,i,i,i,i,i
